An excerpt weighted towards active compounds, which were near 2.3% of everything screened.
SKN-1 inh – blocks SKN-1 activity in C. elegans; C. elegans VP596 Pgst-4::GFP/RFP ratio, acrylamide-induced, 24 h; inhibition, % at 21.8 µM; AID 624304; 360,000 tested, 0.49% active;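 active = interference check ratio from 0.5 to 1.5 plus GFP to RFP signal ratio inhibition reaching or exceeding a fixed threshold, cut at about 30% in these data, passing the limit was not always enough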
ATG4B inhibitor – blocks human ATG4B protease cleavage of LC3 substrate; Q9Y4P1; inhibition, % at 8.33 µM; ATG4B cleavage of LC3-PLA2, NBD-HPC fluorescence, 1 h; 340,000 tested, 0.51% active; in the data active = inhibition above about 40%
Target sequence (Q9Y4P1 whole entry, looked up): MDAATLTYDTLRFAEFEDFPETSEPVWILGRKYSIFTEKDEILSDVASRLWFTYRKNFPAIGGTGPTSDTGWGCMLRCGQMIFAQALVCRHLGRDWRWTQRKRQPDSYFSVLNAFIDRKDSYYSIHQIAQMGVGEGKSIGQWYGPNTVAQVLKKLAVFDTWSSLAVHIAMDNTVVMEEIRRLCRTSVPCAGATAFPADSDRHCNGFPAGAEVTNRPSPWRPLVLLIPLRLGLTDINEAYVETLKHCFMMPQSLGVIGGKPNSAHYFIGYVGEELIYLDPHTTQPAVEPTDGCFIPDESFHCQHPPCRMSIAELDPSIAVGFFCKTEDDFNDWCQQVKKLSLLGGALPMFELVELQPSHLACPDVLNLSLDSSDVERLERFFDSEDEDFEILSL
MPTP block – permeability transition pore inhibition; isolated mouse mitochondria, Ca2+ swelling absorbance, 30 min; inhibition, % at 10 µM; 360,000 tested, 1.4% active;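 active = inhibition of 50% or more, scaled per plate between neutral and stimulator controls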;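 note: 0% = DMSO wells given calcium and 100% = 1 mM EGTA wells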
MT1-MMP act inh – blocks activation of human MT1-MMP | P50281 | HT1080 RFP-PRO-GFP cells, GFP/RFP ratio fluorescence, overnight; percent of plate control window, DMSO zero | GFP/RFP ratio change, % at 20 µM | 360,000 tested, 0.061% active | AID 651647;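 active = GFP/RFP ratio change of at least 30% with cell ATP level not reduced by more than half and red fluorescence within 50% of control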
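Assay system: HT1080 RFP-PRO-GFP cells. Benchmarks: DMSO vehicle wells and RFP-L50D-GFP reporter cell wells. Times: overnight cell settling, then overnight compound exposure, 37 °C, 5% CO2. Compound: 20 µM single dose, 1% DMSO. Read-out basis: GFP/RFP fluorescence ratio.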
ATG4B conf – confirmation of human ATG4B inhibitors. shares compounds with ATG4B inhibitor. ATG4B protease fluorescent substrate cleavage assay. inhibition, % at 8.33 µM. 320 tested, 92% active; in the data active = inhibition above about 39%
PLA2 counter – counter-screen for ATG4B inhibitors: human phospholipase A2. shares compounds with ATG4B inhibitor. purified PLA2, NBD-C6-HPC fluorescence, 45 min. inhibition, % at 8.33 µM. 1,600 tested, 66% active. AID 588402; in the data active = inhibition above about 50%
Target sequence (P04054 whole entry, looked up): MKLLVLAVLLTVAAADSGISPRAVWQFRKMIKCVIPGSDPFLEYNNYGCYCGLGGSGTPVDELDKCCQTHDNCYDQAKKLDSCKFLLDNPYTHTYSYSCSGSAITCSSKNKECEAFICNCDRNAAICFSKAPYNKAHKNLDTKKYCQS
Rh123 counter – mitochondrial membrane potential, counter-screen. shares compounds with MPTP block. isolated mitochondria, Rhodamine 123 fluorescence. inhibition, % at 10 µM. 5,000 tested, 78% active. AID 624504; in the data active = inhibition above about 22%;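 note: 0% = DMSO vehicle and 100% = positive control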
MPTP swell DR – MPTP inhibition, dose response swelling confirmation; shares compounds with MPTP block; isolated mitochondria swelling, absorbance; IC50, µM; 780 tested, 58% active; AID 651561; in the data active = IC50 below about 20 µM
MPTP counter DR – active in counter-screen for permeability transition pore inhibitors; shares compounds with MPTP block; isolated mitochondria counterscreen, fluorescence read-out; IC50, µM; 780 tested, 49% active; AID 651564; in the data active = IC50 below about 80 µM
MT1-MMP conf – validation of inhibitors of human MT1-MMP activation. shares compounds with MT1-MMP act inh. HT1080 RFP-PRO-GFP cells, GFP and RFP fluorescence ratio, overnight. inhibition, % at 20 µM. 200 tested, 10% active;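 active = inhibition of at least 50% in the primary cell screen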
* marks the source's active call; other numbers are inactive results; i = inactive; nt = not tested or not shown.

SMILES	SKN-1 inh	ATG4B inhibitor	MPTP block	MT1-MMP act inh	Rh123 counter	others
CCC(=O)NCc1csc(-c2cccs2)n1	-9	-2	0	5	nt
Clc1ccc(OCCOCCN2CCc3ccccc3C2)c(Cl)c1	2	10	100*	3	-6	MPTP swell DR=i;MPTP counter DR=31*
CCCN(Cc1ccccc1)C(=S)Nc1cccc(C(F)(F)F)c1	-7	-6	60*	0	63*
COC(=O)c1ccc(NC(=S)NCC2CC2)cc1	-5	-12	11	6	nt
CCn1ncc(Br)c1C(=O)Nc1ccc(F)c([N+](=O)[O-])c1	-8	1	0	0	nt
Cc1cc(C)cc(C(=O)N(NC(=O)Nc2ccc(Cl)cc2)C(C)(C)C)c1	0	-11	97*	-15	98*
Oc1nc(Nc2ccc(Cl)cc2Cl)sc1/C=C1\C=Nc2ccccc21	6	78*	96*	0	58*	ATG4B conf=22;PLA2 counter=23
C1=C(CCNc2ncnc3c2[nH]c2ccccc23)CCCC1	14	49*	104*	-11	83*	PLA2 counter=64*
Cc1cc(N2CCN(C)CC2)ccc1NC(=O)c1cccc(S(=O)(=O)N2CCc3ccccc3C2)c1	0	-1	92*	-2	-1
CN1OC[C@@H]2CN(S(=O)(=O)c3cccc4ccccc34)[C@H](c3ccc(-c4ccccc4)cc3)C[C@@H]21	-14	nt	-2	2	nt
O=C(NCc1ccncc1)c1csc([C@@H]2O[C@H](CO)[C@@H](O)[C@H]2O)n1	18	nt	-2	-3	nt
S=C(Nc1ccccc1Cl)N(Cc1ccccc1)Cc1ccccn1	6	0	0	-1	nt
Cc1cccc(NC(=S)NCCSc2ccc(Cl)cc2)c1	16	51*	98*	4	85*	PLA2 counter=64*
COc1cc2c(cc1NC(=S)Nc1cccc(C(F)(F)F)c1)oc1ccccc12	7	6	94*	3	80*
Cc1ccc(C[n+]2cccc(-c3ccccc3)c2)c(C)c1	-2	3	2	-16	nt
CCCCCNC(=O)C(c1ccc(C(F)(F)F)cc1)n1c(=O)c(-c2ccco2)nc2ccccc21 (stereo not drawn)	-2	nt	-3	-3	nt
O=C1c2cccc(Cl)c2C(=O)c2c1cccc2N1CCCC1	50	48*	5	46*	nt	PLA2 counter=63*;MT1-MMP conf=16
c1ccc(CSc2nnc(-c3ccco3)o2)cc1	10	-5	1	1	nt
Cc1cc(Nc2ccc(F)c(F)c2)nc(-c2ccccc2O)n1	1	-4	90*	-1	60*
Cc1ccc(NS(=O)(=O)c2cc([N+](=O)[O-])ccc2NNC(=S)Nc2cccc(Cl)c2)c(C)c1	5	88*	86*	3	-2	PLA2 counter=101*
CN1CCN(C2=Cc3ccc(Cl)cc3Sc3ccc(F)cc32)CC1	-12	-4	95*	-14	-9
CCc1cc(=O)oc2c(C)c(OCC(=O)NCC3CCC(C(=O)O)CC3)ccc12 (stereo not drawn)	7	2	0	2	nt
COc1ccccc1NC(=O)c1nnn(Cc2ccccc2)c1NC(C)=O	-19	16	0	-1	nt
CCOC(=O)c1ccc(NC(=S)NCc2ccc(F)cc2)cc1	2	44*	88*	1	82*	PLA2 counter=56*
CCCSc1nnc(NC(=O)Nc2ccc(C)cc2)s1	-12	-5	60*	-1	75*
SMILES	SKN-1 inh	ATG4B inhibitor	MPTP block	MT1-MMP act inh	Rh123 counter	others
CC1CC(C)CN(C(=O)c2ccc3c(c2NCCO)C(=O)c2ccccc2C3=O)C1 (stereo not drawn)	36*	59*	10	60*	nt	PLA2 counter=67*;MT1-MMP conf=45
O=C(CCc1ccc(S(=O)(=O)N2CCOCC2)cc1)Nc1ccc(F)c(F)c1F	-10	-5	-1	3	nt
CC(C)(C=O)C1=CC(=O)c2ccccc2C1=O	-3	-5	100*	-43	1
Cc1nc(Nc2ccc(O)cc2)c2c3c(sc2n1)CCCC3	6	5	0	-3	nt
COc1cccc(C2=NN(C(=O)C3CC3)C(O)(C(F)(F)F)C2)c1 (stereo not drawn)	10	nt	0	-3	nt
CC1CN(S(=O)(=O)c2ccc(C(=O)Nc3nncs3)cc2)CC(C)O1 (stereo not drawn)	9	1	0	0	nt
COc1ccc(NC(=S)NNC(=S)Nc2cccc(C(F)(F)F)c2)cc1	1	-6	69*	4	72*
CCCCC(=O)NC(c1ccc([N+](=O)[O-])cc1)c1c(O)ccc2ccccc12 (stereo not drawn)	11	-9	69*	-21	79*
O=C1Nc2cc(C(=O)NCCN3CCCCCC3)ccc2S/C1=C\c1ccccc1	13	-3	76*	-2	-17
COc1cc(C)c(NC(=S)Nc2ccc(C)c(Cl)c2)cc1OC	7	36	61*	-1	77*
CCn1c(SCC(=O)OC2CCCCC2)nc2ccccc2c1=O	-7	4	0	5	nt
Cc1c(O)ccc(-c2n[nH]c(C(=O)O)c2-c2nc3ccccc3s2)c1O	3	11	0	-4	nt
FC(F)Oc1ccc(NC(=S)NC2CCSc3ccccc32)cc1 (stereo not drawn)	-7	59*	83*	3	79*	PLA2 counter=57*
CCN1/C(=C/C(C)=C/c2sc3ccccc3[n+]2CC)Sc2ccccc21	96	52*	199*	32	68*	ATG4B conf=49*;PLA2 counter=37
CCC(CC)C(C(=O)NCc1ccccc1)N(C)Cc1ccc(Cl)c(Cl)c1 (stereo not drawn)	7	nt	24	-21	nt
Cc1cc(/C=N/n2c(COc3ccccc3)nc3ccccc3c2=O)c(O)c([N+](=O)[O-])c1	1	60*	79*	-7	33*	ATG4B conf=53*;PLA2 counter=35
O=C(Nc1ccccc1N1CCCCC1)C1=COCCO1	15	11	0	-7	nt
CC(C)c1ccc(NC(=O)NCc2ccc(F)cc2)cc1	9	61*	61*	1	86*	PLA2 counter=67*
CCN(CC)c1ccc(C=Nc2ccc(N(C)C)cc2)c(O)c1	1	-1	24	30	nt

From PubChem BioAssay
